Experimental data published in the array DNA melting data of Ke et al. (doi:10.1101/2024.01.08.574731).

Assays:
[1] = melting temperature; fluorescence melt of hairpins on a sequencing array, two-state fit, raised by 9.35 °C to match UV melts; settings: sodium 0.088 M
Method in brief: (§1)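 In 50 mM Na-HEPES pH 8.0 containing 25 mM NaCl, hairpins from the library on a sequenced MiSeq flow cell were imaged for Cy3 fluorescence at 2.5 °C steps up to 60 °C, with Cy3 and quencher oligos annealed. After normalisation to pre-quench Cy3 and to control constructs, two-state fits with bootstrapping gave melting temperature and folding enthalpy. Four replicates were combined by inverse-variance weighting, and fitted temperatures were shifted up by 9.35 °C to match UV melts.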

[2] = folding enthalpy; higher = less favourable; fluorescence melt of hairpins on a sequencing array, two-state fit; settings: sodium 0.088 M
Method in brief: as §1

Sequence | Tm [1] | folding enthalpy [2]
GAGGGCCGAAAGGCTCTC (((.(((....))).))) | 67 °C | -128 kJ/mol
GTGTACGAAAGTAACCAC ((((((....)))..))) | 32 °C | -62.8 kJ/mol
GATCCATAGTGGATC ((((((...)))))) | 49.2 °C | -159 kJ/mol
GTACACGAAAGTGAATAC ((((((....)))..))) | 28.6 °C | -44.2 kJ/mol
GAAAGACCGAAAGGTTTC (((..(((....)))))) | 28.8 °C | -47.9 kJ/mol
GTGCCCGAAAGGGTGCAC ((((((....)))..))) | 55.3 °C | -61.2 kJ/mol
GCATGTCGAAAGACTGC (((.(((....)))))) | 56.1 °C | -146 kJ/mol
GCCAAGCGAAAGCATTGC ((.(.((....)).).)) | 32.5 °C | -46.9 kJ/mol
GAATATGAAAATATTC ((((((....)))))) | 39.8 °C | -103 kJ/mol
GATCATTCGGATGATC ((((((....)))))) | 48.1 °C | -149 kJ/mol
GGTCTACGAAAGTATACC (((.(((....))).))) | 42.2 °C | -149 kJ/mol
GTGAACGAAAGTTTACAC ((((((....)))..))) | 39.6 °C | -77.9 kJ/mol
GTGCGCGAAAGCGTCAC ((((((....))).))) | 58.6 °C | -88 kJ/mol
GATCTGGTCCCAGATC ((((((....)))))) | 54.1 °C | -166 kJ/mol
GGCGACGGAAACGCCACC ((.(.((....)).).)) | 46 °C | -70.7 kJ/mol
GCTATGCGAAAGCCTCGC ((.(.((....)).).)) | 32.2 °C | -48 kJ/mol
GGTTGCGAAAGCATAACC ((((((....)))..))) | 45.9 °C | -85.9 kJ/mol
GGCTGAACGAAAGTTGCC (((..(((....)))))) | 46.9 °C | -103 kJ/mol
GTTGACGGAAACGTCAGC (.(((((....))))).) | 52.5 °C | -92.2 kJ/mol
GCGTACAACGC ((((...)))) | 55.6 °C | -93.7 kJ/mol
GTGCAGCGAAAGCTACAC (((.(((....))).))) | 54.1 °C | -130 kJ/mol
GCGTACCCGAAAGGGCGC (((..(((....)))))) | 56.4 °C | -92.3 kJ/mol
GCAGGGCGAAAGCTCGGC ((.(.((....)).).)) | 59.2 °C | -86.1 kJ/mol
GCGTTTTCGAAAGAACGC (((..(((....)))))) | 49.6 °C | -134 kJ/mol

Sequence | Tm [1] | folding enthalpy [2]
GATCGACGTCTCGATC ((((((....)))))) | 50 °C | -177 kJ/mol
GGCAGCGAAAGCTCAGCC ((((((....)))..))) | 51 °C | -76.9 kJ/mol
GTTGCCTCGAAAGAGAAC (((..(((....)))))) | 25.4 °C | -50.7 kJ/mol
GTCATACGAAAGTAAGAC (((.(((....))).))) | 43.5 °C | -107 kJ/mol
GACCAGGGAAACCCGGTC ((((.((....)).)))) | 50.1 °C | -158 kJ/mol
GCGTCCGGAAACGAACGC ((((.((....)).)))) | 54.7 °C | -179 kJ/mol
GCCCGCGAAAGCGTAGGC ((((((....)))..))) | 62.4 °C | -93.2 kJ/mol
GATCCATACTGGATC ((((((...)))))) | 51.4 °C | -157 kJ/mol
GCGTGCCCACGC ((((....)))) | 60.2 °C | -111 kJ/mol
GCTGACGAAAGTCCAAGC ((((((....)))..))) | 43.5 °C | -69 kJ/mol
GATCAAGAATTTGATC ((((((....)))))) | 49 °C | -129 kJ/mol
GGCGTGACGAAAGTCGCC (((..(((....)))))) | 57.5 °C | -88.5 kJ/mol
GGACTTCGAAAGAATTCC (((.(((....))).))) | 36.8 °C | -133 kJ/mol
GCGCCGCGAAAGCAGTGC ((.(.((....)).).)) | 53.5 °C | -81.4 kJ/mol
GATTAAGGAAACTTAGTC ((.((((....)))).)) | 28 °C | -52.7 kJ/mol
GCGAAGCGAAAGCTAGGC ((..(((....)))..)) | 40.9 °C | -22.3 kJ/mol
GTTCGACGAAAGTCAAC (((.(((....)))))) | 36.8 °C | -66 kJ/mol
GGACGGGGAAACCTGTCC ((((.((....)).)))) | 56.8 °C | -186 kJ/mol
GATCACCCGCGTGATC ((((((....)))))) | 54.5 °C | -202 kJ/mol
GATCATCTAATGATC ((((((...)))))) | 47.2 °C | -145 kJ/mol
GATCCGTTGCCGGATC ((((((....)))))) | 58.4 °C | -196 kJ/mol
GATCGGATGCCCGATC ((((((....)))))) | 55.5 °C | -113 kJ/mol
GACCACGAAAGTGGCGTC ((((((....)))..))) | 45.6 °C | -52.3 kJ/mol
GCTCCGCGAAAGCCTAGC (((..((....))..))) | 34.7 °C | -44.6 kJ/mol

Sequence | Tm [1] | folding enthalpy [2]
GGCATCCCGAAAGGGGCC (((..(((....)))))) | 52.3 °C | -79 kJ/mol
GGGTACGGAAACATACCC (((((.(....).))))) | 40.2 °C | -138 kJ/mol
GATCCCAAGGGGGATC ((((((....)))))) | 58.1 °C | -138 kJ/mol
GCACCGCGAAAGCACTGC (((..((....))..))) | 31.2 °C | -36.1 kJ/mol
GATCATCGATATGATC ((((((....)))))) | 45.3 °C | -123 kJ/mol
GATCATCTCATGATC ((((((...)))))) | 50 °C | -158 kJ/mol
GCCCTTCGAAAGAATGGC (((.(((....))).))) | 47.4 °C | -144 kJ/mol
GACACCGAAAGGTTCGTC ((((((....)))..))) | 41.2 °C | -85.4 kJ/mol
GCTGGTGAAAACCAGC ((((((....)))))) | 69.1 °C | -94.7 kJ/mol
GATCTATCAGTAGATC ((((((....)))))) | 40.4 °C | -136 kJ/mol
GTAATACGAAAGTACTAC (((.(((....))).))) | 31.1 °C | -70.9 kJ/mol
GGAGTCCCGAAAGGGTCC (((..(((....)))))) | 34 °C | -51.9 kJ/mol
GAGATGGGAAACCGTCTC ((((.((....)).)))) | 49.6 °C | -160 kJ/mol
GATCATCTCGATGATC ((((((....)))))) | 54.6 °C | -212 kJ/mol
GATCGACTTCTCGATC ((((((....)))))) | 51.5 °C | -171 kJ/mol
GATCCACGAAAGTGCATC (((.(((....))).))) | 32.8 °C | -67.5 kJ/mol
GATCATGAGTATGATC ((((((....)))))) | 46.7 °C | -130 kJ/mol
GCGTCCGAAAGGATCGC ((((((....))).))) | 59.5 °C | -158 kJ/mol
GGGTAGTCGAAAGACCCC (((..(((....)))))) | 45.4 °C | -85.7 kJ/mol
GCGGGGCGAAAGCCTGGC ((..(((....)))..)) | 57.8 °C | -80.5 kJ/mol
GCGTTACAACGC ((((....)))) | 58.6 °C | -110 kJ/mol
GCCTCCGAAAGGACTGGC ((((((....)))..))) | 44.4 °C | -116 kJ/mol
GATCGAGCGATCGATC ((((((....)))))) | 57.5 °C | -149 kJ/mol
GATCATGGGAATGATC ((((((....)))))) | 51.8 °C | -154 kJ/mol

Sequence | Tm [1] | folding enthalpy [2]
GGAGTGCCGAAAGGCTCC (((..(((....)))))) | 41.9 °C | -50.8 kJ/mol
TCTTCGAAAGAAGA (((((....))))) | 45.8 °C | -78.8 kJ/mol
GGGGCTCGAAAGAGTCCC (((.(((....))).))) | 67.7 °C | -179 kJ/mol
GATCATCTATATGATC ((((((....)))))) | 47.9 °C | -151 kJ/mol
GATCGAAACCTCGATC ((((((....)))))) | 51.3 °C | -166 kJ/mol
GCAGGGGGAAACCCTTGC (((.(((....))).))) | 52.2 °C | -129 kJ/mol
GCAGAGCGAAAGCCGTGC (((..((....))..))) | 42.1 °C | -68.5 kJ/mol
GCCTTGGGAAACTAAGGC (((((.(....).))))) | 50.9 °C | -145 kJ/mol
GACACGCGAAAGCGAGTC (((.(((....))).))) | 60.5 °C | -102 kJ/mol
CTACGGAAACGTAG (((((....))))) | 49.4 °C | -104 kJ/mol
GGGACGGGAAACCGTCTC (.(((((....))))).) | 56.5 °C | -84.4 kJ/mol
GGGACAGAAATGTCCC ((((((....)))))) | 64.1 °C | -123 kJ/mol
GATCGTAGGGACGATC ((((((....)))))) | 56 °C | -132 kJ/mol
GACACCGGAAACGGTATC ((.((((....)))).)) | 36.1 °C | -66.4 kJ/mol
GTGCGCACGAAAGTGCAC (((..(((....)))))) | 64 °C | -47.7 kJ/mol
GTTCGGGGAAACCCGAGC (.(((((....))))).) | 53.3 °C | -107 kJ/mol
GGGAGTACGAAAGTACCC (((..(((....)))))) | 51.3 °C | -54.7 kJ/mol
GCGCCTGGAAACAGGTGC ((.((((....)))).)) | 64.2 °C | -195 kJ/mol
GGGATGGCGAAAGCCCCC (((..(((....)))))) | 47.3 °C | -65.6 kJ/mol
GCTTGGGGAAACCCGAGC (((.(((....))).))) | 56.7 °C | -175 kJ/mol
GAAACGGGAAACCATTTC ((((.((....)).)))) | 28.8 °C | -90.1 kJ/mol
